# TAAR1 ag = human TAAR1 agonists, primary screen, Fluo-8 calcium fluorescence, CHO RD-HGA16 cells. activation, % at 3 µM. hit rate 0.99% among 360,000. vehicle wells 0%, saturating PEA agonist 100%. Trace amine-associated receptor 1 (Homo sapiens), Q96RJ0. AID 624467, 2012;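 active = activation above the mean activation of all test compounds in the run plus 3 SD, cut at about 38% in these data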
# Target sequence (Q96RJ0 whole entry, looked up): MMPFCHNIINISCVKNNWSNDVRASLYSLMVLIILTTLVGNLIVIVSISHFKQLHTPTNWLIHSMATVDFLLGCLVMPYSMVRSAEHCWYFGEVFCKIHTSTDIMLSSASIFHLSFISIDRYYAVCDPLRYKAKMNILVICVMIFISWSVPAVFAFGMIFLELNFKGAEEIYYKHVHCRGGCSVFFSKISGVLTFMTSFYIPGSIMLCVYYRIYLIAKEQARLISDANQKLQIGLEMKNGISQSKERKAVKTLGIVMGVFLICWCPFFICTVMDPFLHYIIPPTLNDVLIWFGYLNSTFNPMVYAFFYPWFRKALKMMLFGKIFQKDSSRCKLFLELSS
#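 System: CHO-derived RD-HGA16 cells with stable Gα16 and human TAAR1 / Times: 17-24 h plating, Fluo-8 75 min 37 °C, 30 min RT / Technique: calcium-sensitive Fluo-8 signal, excitation 470-495, emission 515-575 nm / Measure: % activation relative to PEA EC100 response / Benchmarks: DMSO and PEA EC100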
# V1aR counter = agonists of human V1a receptor, primary screen, counter-screen for OXTR agonist project, fluorescence, CHO-V1R cells. Fluo-8 calcium fluorescence, agonist mode; 0% DMSO, 100% 3 nM vasopressin. hit rate 0.25% among 320,000. activation, % at 3 µM. Vasopressin V1a receptor (Homo sapiens), P37288. AID 2797, 2010;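 active = activation above the mean activation of all tested compounds plus 3 SD, per screening run, cut at about 20% in these data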;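 also: signal is peak over basal fluorescence ratio across a 100 second FLIPR read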
# TAAR1 antagonist = human TAAR1 antagonists, primary screen, Fluo-8 calcium fluorescence, CHO RD-HGA16 cells. antagonist. inhibition, % at 3 µM. hit rate 1.5% among 360,000. AID 624466, 2012;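 active = inhibition above a per-plate cutoff, the mean inhibition of test compounds on that plate plus 3 SD, cut at about 49% in these data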
#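 Material: CHO RD-HGA16 cells bearing hTAAR1; compound dosing: one-point dosing, 3 µM nominal final; schedule: dye loading 75 min at 37 °C, then 30 min room temperature; measured by: calcium fluorescence with Fluo-8; control set: vehicle and agonist controls; replication: n of 1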
# OXTR potentiator = human OXTR potentiators, primary screen, fluorescence, CHO-OTR cells, Fluo-8 calcium; activation, % at 3 µM; AID 2445, 2010; hit rate 0.061% among 320,000; Fluo-8 calcium fluorescence, potentiator mode; 0% = oxytocin EC15, 100% = EC100;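 active = activation above that plate's cutoff, the mean activation of tested compounds plus 3 SD, cut at about 6.6% in these data, passing the limit was not always enough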
#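 Assay system: CHO cell line stably expressing human OTR. Reagent: EC15 oxytocin agonist. Dosing: single dose, 3.0 µM nominal final compound concentration. Timing: compound 6 min at room temperature before oxytocin, 100 s read. Signal: kinetic Fluo-8 calcium fluorescence. Controls: oxytocin EC15 low and EC100 high.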
# OXTR agonist = human OXTR agonists, primary screen, fluorescence, CHO-OTR cells, Fluo-8 calcium; Oxytocin receptor (Homo sapiens), P30559; Fluo-8 calcium fluorescence; normalized: DMSO 0%, oxytocin 100%; activation, % at 3 µM; hit rate 0.32% among 320,000;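 active = activation above the mean of all tested compounds plus 3 SD, cutoff set per screening run, cut at about 20% in these data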;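 also: peak over basal fluorescence ratio from a 100 s FLIPR kinetic read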
# OXTR ag confirm = human OXTR agonists, confirmation, fluorescence, CHO-OTR cells, triplicate | Fluo-8 calcium fluorescence, agonist | hit rate 20% among 390 | activation, % at 3 µM | shares compounds with OXTR agonist;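 active = mean activation above about 20% derived from the earlier single-dose screen, limit read from the data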;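 also: peak over minimum fluorescence ratio per well during a 100 second FLIPR read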
# V1aR counter 3x = V1a receptor agonists, calcium signal, counter-screen for OXTR agonist project, triplicate, fluorescence, CHO-V1R cells; activation, % at 3 µM; AID 434991, 2010; hit rate 10% among 390; Fluo-8 calcium fluorescence; shares compounds with OXTR agonist;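 active = mean activation over triplicate exceeds the hit threshold set in the earlier primary screen, cut at about 20% in these data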;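 also: peak over basal fluorescence ratio within a 100 second read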
# Hits are given with their value; n = inactive; x = no result given. An excerpt weighted towards active compounds, which were near 2.3% of everything screened.
SMILES,TAAR1 ag,V1aR counter,TAAR1 antagonist,OXTR potentiator,OXTR agonist,OXTR ag confirm,V1aR counter 3x
COc1ccccc1C(=O)NNC(=S)NC(=O)c1ccco1,40,n,n,n,24,n,n
COc1cc(OC)c(/C=N/NC(N)=S)cc1Br,n,n,n,n,n,x,x
COc1ccc(CCn2c(-c3ccccc3)nc3c(c(=O)c4ccccc4n3C)c2=O)cc1,n,n,n,n,n,x,x
CC1=NN(c2ccc(Cl)cc2)C(=O)C1C(c1ccccc1O)c1c(C)[nH]n(-c2ccc(Cl)cc2)c1=O (stereo not drawn),x,n,x,n,20,n,n
CCOC(=O)[C@]12CCC=C1N(Cc1ccc3c(c1)OCO3)C(=O)[C@H](CC(=O)NCc1ccccc1)C2,n,x,n,x,x,x,x
COc1ccc(CN2CCN(Cc3cccc(OC)c3)C(CCO)C2)cc1 (stereo not drawn),n,n,n,n,n,x,x
COc1cc(CNCc2ccccn2)ccc1OCc1ccc(Cl)cc1Cl,45,n,n,n,25,n,n
COC(C/C=C/C(=O)[C@H](C)OCc1ccccc1)OC,x,n,x,n,n,x,x
COC(=O)C1=C(C)N(Cc2ccccc2)C(=NCc2ccccc2)N[C@H]1c1cccc(F)c1,n,n,n,n,20,n,n
OCCNc1ncnc2c1c(-c1ccccc1)c(-c1ccccc1)n2Cc1ccco1,n,n,n,n,n,x,x
COc1ccc(CC(=O)NC(=S)Nc2ccc(S(=O)(=O)NC(C)(C)C)cc2)cc1,53,n,n,n,20,n,n
O=C(COc1cc2oc(=O)cc(-c3ccccc3)c2cc1Cl)NC(Cc1c[nH]c2ccc(O)cc12)C(=O)O (stereo not drawn),n,n,n,n,n,x,x
COC(=O)/C=C1\SC(N)=NC1=O,n,n,n,n,n,x,x
Cc1cc(OCC(=O)Nc2ccncc2)c(C)cc1Br,n,n,n,n,21,n,n
CSc1nc(-c2ccccc2)c(-c2ccccc2)[nH]1,n,n,n,n,23,n,n
Cc1ccc(C(=O)O)cc1NC(=S)NC(=O)c1ccc([N+](=O)[O-])c(C)c1,n,n,n,n,n,x,x
CN(C)CCCN(C(=O)CCc1ccccc1)c1nc2ccc(Cl)cc2s1,n,n,n,n,24,n,n
Fc1ccc(NC(=S)N2CCOCC2)c(F)c1,n,n,n,n,n,x,x
Cc1ccc2nc(N(CCCN(C)C)C(=O)CCc3ccccc3)sc2c1,n,n,n,n,23,n,n
O=C(NCc1ccc(F)cc1)c1cc(C2CCCCN2S(=O)(=O)c2cccs2)on1 (stereo not drawn),n,x,n,x,x,x,x
Cc1ccc(NC(=O)CN2C(=O)NC(C)(c3ccc(Cl)cc3)C2=O)cc1 (stereo not drawn),41,n,n,n,22,n,n
N#Cc1ccsc1NC(=O)c1ccc(Cl)c([N+](=O)[O-])c1,n,n,n,n,22,n,n
COc1cc(CNCCO)cc(Cl)c1OCc1ccc(Cl)cc1Cl,n,n,n,n,20,n,n
O=C1c2cccc(OCC(=O)N3CCCc4ccccc43)c2CCN1Cc1ccccc1,n,n,n,n,n,x,x
FC(F)(F)c1cccc(-c2nc3nc(Cl)c(Cl)nc3[nH]2)c1,x,n,x,n,22,n,n
CS(=O)(=O)Nc1cccc(NC(=O)c2ccc(-c3ccc(F)c(F)c3)c3ccoc23)c1,n,x,n,x,x,x,x
CC(NC(=O)CN1CCOCC1)c1ccccc1 (stereo not drawn),n,n,n,n,21,n,n
COC(=O)C1=C(C)N(Cc2ccccc2)C(=NCCc2c[nH]c3ccccc23)N[C@H]1c1cccc(F)c1,n,n,n,n,22,n,n

# Source: PubChem
